Source: ChEMBL document CHEMBL1127562, “N-substituted spirosuccinimide, spiropyridazine, spiroazetidine, and acetic acid aldose reductase inhibitors derived from isoquinoline-1,3-diones. 2” (J Med Chem, 1994)
Where “and” joins values, the source holds several entries; their conditions need not be identical. Identical values can stand only once. One block for each molecule: values may come before it. Calls of active or inactive are those of the source. The rule behind the calls is not given here.

Key:
[1] = target: Aldo-keto reductase family 1 member B1 (Bos taurus) (UniProt P16116); assay: Inhibition of aldose reductase activity in partially purified bovine lens preparation at 10e-5 M
Procedure, shortened: (§1)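 Partially purified bovine lens aldose reductase. Reduction of DL-glyceraldehyde substrate followed spectrophotometrically. Activity expressed as average inhibition at the tested concentrations, 1×10^-5, 1×10^-6, 1×10^-7 and 4×10^-6 M as printed; IC50 in M where given.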

[2] = tested on: Rattus norvegicus; assay: Tested for in vivo inhibition of galactitol accumulation in the sciatic nerve of galactose-fed rats at the dose of 1.0 (mg/kg/day); format: functional
Procedure, shortened: (§2)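 Rats were given a 20% galactose diet for 4 days, with the test compound administered in the diet. Sciatic nerve galactitol accumulation was measured, and activity is given as % inhibition at the stated daily dose (mg/kg/day). Values are mean ± SEM, n = 6 animals; p < 0.01 unless indicated. NS means no significant inhibition of polyol accumulation.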

[3] = tested on: Rattus norvegicus; assay: Tested for in vivo inhibition of galactitol accumulation in the lens of galactose-fed rats at the dose of 93.6 (mg/kg/day); NS=Not significant; format: functional, organism-based; conditions: Lens of camera-type eye
Procedure, shortened: (§3)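 Galactosemic rats were fed 20% galactose for 4 days, with the compound mixed into the diet. […] galactitol accumulation was measured, and activity is given as % inhibition at the stated daily dose (mg/kg/day). Values are mean ± SEM of six animals; p < 0.01 unless indicated. NS means no significant inhibition of polyol accumulation.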

[4] = tested on: Rattus norvegicus; assay: Tested for in vivo inhibition of galactitol accumulation in the sciatic nerve of galactose-fed rats at the dose of 49.3 (mg/kg/day); format: functional
Procedure, shortened: (§4)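 Rats fed a 20% galactose diet for 4 days, with test compound given in the diet at the stated daily dose (mg/kg/day). Read-out is inhibition of galactitol (polyol) accumulation in sciatic nerve. Values are % inhibition, mean ± SEM of six animals; p < 0.01 unless marked (some p < 0.05). NS = no significant inhibition of polyol accumulation. Tolrestat was the reference standard.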

[5] = tested on: Rattus norvegicus; assay: Tested for in vivo inhibition of galactitol accumulation in the lens of galactose-fed rats at the dose of 49.3 (mg/kg/day); NS=Not significant; format: functional, organism-based; conditions: Lens of camera-type eye
[6] = tested on: Rattus norvegicus; assay: Tested for in vivo inhibition of galactitol accumulation in the sciatic nerve of galactose-fed rats at the dose of 93.6 (mg/kg/day); format: functional; procedure, shortened: as §4
[7] = tested on: Rattus norvegicus; assay: Tested for in vivo inhibition of galactitol accumulation in the lens of galactose-fed rats at the dose of 27.5 (mg/kg/day); format: functional, Lens of camera-type eye
[8] = tested on: Rattus norvegicus; assay: Tested for in vivo inhibition of galactitol accumulation in the sciatic nerve of galactose-fed rats at the dose of 27.5 (mg/kg/day); format: functional; procedure, shortened: as §2
[9] = tested on: Rattus norvegicus; assay: Tested for in vivo inhibition of galactitol accumulation in the sciatic nerve of galactose-fed rats at the dose of 9.8 (mg/kg/day); format: functional; procedure, shortened: as §4
[10] = target: Aldo-keto reductase family 1 member B1 (Bos taurus, UniProt P16116); assay: Compound was tested in vitro for inhibition of aldose reductase activity in partially purified bovine lens preparation; procedure, shortened: as §1
[11] = tested on: Rattus norvegicus; assay: Tested for in vivo inhibition of galactitol accumulation in the sciatic nerve of galactose-fed rats; format: functional, organism-based
[12] = tested on: Rattus norvegicus; assay: Tested for in vivo inhibition of galactitol accumulation in the lens of galactose-fed rats; format: functional, organism-based; conditions: Lens of camera-type eye
[13] = tested on: Rattus norvegicus; assay: Tested for in vivo inhibition of galactitol accumulation in the lens of galactose-fed rats at the dose of 10.5 (mg/kg/day); NS=Not significant; format: functional, organism-based; conditions: Lens of camera-type eye
[14] = tested on: Rattus norvegicus; assay: Tested for in vivo inhibition of galactitol accumulation in the lens of galactose-fed rats at the dose of 49 (mg/kg/day); format: functional, Lens of camera-type eye
[15] = tested on: Rattus norvegicus; assay: Tested for in vivo inhibition of galactitol accumulation in the sciatic nerve of galactose-fed rats at the dose of 49 (mg/kg/day); format: functional; procedure, shortened: as §4
[16] = tested on: Rattus norvegicus; assay: Tested for in vivo inhibition of galactitol accumulation in the sciatic nerve of galactose-fed rats at the dose of 55.4 (mg/kg/day); format: functional; procedure, shortened: as §4
[17] = tested on: Rattus norvegicus; assay: Tested for in vivo inhibition of galactitol accumulation in the sciatic nerve of galactose-fed rats at the dose of 50.5 (mg/kg/day); format: functional; procedure, shortened: as §4
[18] = tested on: Rattus norvegicus; assay: Tested for in vivo inhibition of galactitol accumulation in the lens of galactose-fed rats at the dose of 50.5 (mg/kg/day); format: functional, Lens of camera-type eye
[19] = tested on: Rattus norvegicus; assay: Tested for in vivo inhibition of galactitol accumulation in the lens of galactose-fed rats at the dose of 25 (mg/kg/day); format: functional, Lens of camera-type eye
[20] = tested on: Rattus norvegicus; assay: Tested for in vivo inhibition of galactitol accumulation in the sciatic nerve of galactose-fed rats at the dose of 25 (mg/kg/day); format: functional; procedure, shortened: as §2
[21] = tested on: Rattus norvegicus; assay: Tested for in vivo inhibition of galactitol accumulation in the lens of galactose-fed rats at the dose of 86.1 (mg/kg/day); format: functional, Lens of camera-type eye; procedure, shortened: as §3
[22] = tested on: Rattus norvegicus; assay: Tested for in vivo inhibition of galactitol accumulation in the sciatic nerve of galactose-fed rats at the dose of 25.4 (mg/kg/day); format: functional; procedure, shortened: as §2
[23] = tested on: Rattus norvegicus; assay: Tested for in vivo inhibition of galactitol accumulation in the lens of galactose-fed rats at the dose of 25.4 (mg/kg/day); NS=Not significant; format: functional, organism-based; conditions: Lens of camera-type eye

inhibition [1]: inactive
SMILES: CN1C(=O)CC2(C1=O)C(=O)N(Cc1ccc(Br)cc1F)C(=O)c1ccc(F)cc12 (stereo not drawn)
Inhibition [2]: 28%

inhibition [1]: 83%
SMILES: COC(=O)NC(=O)CC1C(=O)N(Cc2nc3cc(C(F)(F)F)ccc3s2)C(=O)c2ccc(F)cc21 (stereo not drawn)
inhibition [3]: inactive
Inhibition [4]: 39%
inhibition [5]: inactive
Inhibition [6]: 59%

SMILES: CN1C(=O)c2ccc(Br)cc2C2(CC(=O)N2)C1=O (stereo not drawn)
Inhibition [7]: 36%
Inhibition [8]: 54%

inhibition [1]: inactive
SMILES: CN1C(=O)CC2(C1=O)C(=O)N(Cc1ccc(Cl)cc1)C(=O)c1ccccc12 (stereo not drawn)
Inhibition [9]: 35%

IC50 [10]: 23 nM
EC50 [12]: 10 mg/kg/day
SMILES: O=C1CC2(C(=O)N1)C(=O)N(Cc1ccc(Br)cc1F)C(=O)c1ccccc12 (stereo not drawn)
ED50 [11]: 0.3 mg/kg/day

SMILES: CN1C(=O)c2ccc(Cl)cc2C2(CC(=O)N2)C1=O (stereo not drawn)
inhibition [13]: inactive
Inhibition [14]: 66%
Inhibition [15]: 87%

inhibition [1]: inactive
SMILES: CN1C(=O)CC2(C(=O)N(Cc3ccc(Br)cc3F)C(=O)c3ccccc32)C(=O)N1C (stereo not drawn)
Inhibition [16]: 76%

inhibition [1]: inactive
SMILES: NN1C(=O)CC2(C1=O)C(=O)N(Cc1ccc(Br)cc1F)C(=O)c1ccc(F)cc12 (stereo not drawn)
Inhibition [17]: 75%
Inhibition [18]: 54%

inhibition [1]: 65%
SMILES: COC(=O)NC(=O)CC1C(=O)N(C)C(=O)c2ccc(Cl)cc21 (stereo not drawn)
Inhibition [19]: 24%
Inhibition [20]: 53%
Inhibition [21]: 54% and 81%

SMILES: COC(=O)NC(=O)CC1C(=O)N(Cc2ccc(Br)cc2F)C(=O)c2cc(OC)ccc21 (stereo not drawn)
Inhibition [22]: 68%
inhibition [23]: inactive
